Results: publication PMC3821739 (Organic & biomolecular chemistry, 2013)
Like-named read-outs stand apart in the source and are kept apart here.

Tests used:
[1] = test system: HIV-1 RRE IIB RNA; experiment: Dot blot assay, dissociation constant with wild-type RRE IIB RNA; format: binding; details: for loss of binding affinity compared to BPBA1: RRE IIB
[2] = molecular target: loop B/bulge A deleted RNA; experiment: Dot blot assay with RRE IIB variant loop B/bulge A deleted RNA; format: binding, HIV-1
[3] = test system: loop A/B/bulge A deleted RNA; experiment: Dot blot assay with RRE IIB variant loop A/B/bulge A deleted RNA; format: binding, HIV-1
[4] = test system: loop A(A-G)/B/bulge A deleted RNA; experiment: Dot blot assay with RRE IIB variant loop A; format: binding, HIV-1
[5] = test system: RRE IIB; experiment: RNase protection; format: binding, HIV-1; details: on ice
In short: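 5′-³²P-labelled RRE-IIB (10 nM) mixed with unlabelled RRE-IIB (200 nM), refolded at 95 °C for 3 min, then snap-cooled on ice. Test compound added in 10 mM Tris pH 7, 100 mM KCl, 10 mM MgCl₂, then 4 hr on ice. Digestion on ice: RNase V1 0.002 U for 10 min; T1 1 U or A 20 ng for 1 hr. Stopped by precipitation, run on 12% urea PAGE with an alkaline-hydrolysis ladder, autoradiography.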

[6] = test system: hexaloop RNA; experiment: Dot blot assay with RRE IIB variant hexaloop RNA; format: binding, HIV-1
[7] = molecular target: stem B deleted RNA; experiment: Dot blot assay with RRE IIB variant stem B deleted RNA; format: binding, HIV-1
[8] = test system: stem A/loop A deleted RNA; experiment: Dot blot assay with RRE IIB variant stem A/loop A deleted RNA; format: binding, HIV-1
[9] = molecular target: HIV-1 RRE IIB RNA; details: read-out: binding affinity (Kd) of hit BPBA; dot blot; cited from earlier work
[10] = test system: RRE IIB DNA; experiment: Dot blot assay with DNA of the same RRE IIB sequence; format: binding, HIV-1
[11] = test system: RRE; details: cited from earlier work

Compound: WKKGKBBAYWY [LPBA1]
- loss of binding affinity compared to BPBA1 [1]: > 50 fold

Compound: WKKGKBBAYWYWKK [LPBA5]
- loss of binding affinity compared to BPBA1 [1]: at least 5 fold

Compound: (WKK)2*KBBAYWY [BPBA1]
- Kd [2]: 8.7 µM
- lower affinity relative to RRE IIB [2]: 6 fold
- loss in binding affinity / selectivity relative to RRE IIB [3]: > 75 fold
- Kd ([1]; read-out: observed Kd in the presence of competing tRNA, 10-fold molar excess of bacterial tRNA relative to RRE IIB): 2.1 µM
- lower affinity relative to RRE IIB [4]: > 10 fold
- protection of RRE IIB from cleavage by RNase A ([5]; BPBA1 up to 20 µM): visibly protected U7, C21, and U36
- protection of RRE IIB from cleavage by RNase T1 ([5]; BPBA1 up to 20 µM): no noticeable changes in band intensity
- protection of RRE IIB from cleavage by RNase V1 ([5]; region A16 through G19, BPBA1 0.2 µM to 20 µM): concentration dependent protection
- increase of Kd compared to the wild type [6]: ~ 3 fold
- Kd [7]: 3.7 µM
- lower affinity relative to RRE IIB [8]: > 10 fold
- Kd [9]: 1.4 µM
- selectivity toward RNA over DNA ([10]; RRE IIB RNA versus RRE IIB DNA): 23 fold
- Kd ([10]; read-out: dissociation constant): 31.8 ± 6.6 µM

Compound: WKKWKKGKBBAYWY [LPBA4]
- loss of binding affinity compared to BPBA1 [1]: at least 5 fold

Compound: NC[C@@H]1O[C@H](O[C@H]2[C@@H](O)[C@H](O[C@@H]3[C@@H](O)[C@H](N)C[C@H](N)[C@H]3O[C@H]3O[C@H](CN)[C@@H](O)[C@H](O)[C@H]3N)O[C@@H]2CO)[C@H](N)[C@@H](O)[C@@H]1O [neomycin B]
- binding to RRE [11]: submicromolar

Compound: Ac(WKK)*KBBAYWY [LPBA3]
- loss of binding affinity compared to BPBA1 [1]: > 50 fold
